Legend:
Format in all cases: functional, organism-based
Conditions in all cases: Enterovirus C
Poliovirus 2 = test: Antiviral activity against Poliovirus Sabin 2 infected in human HeLa cells assessed as reduction in virus-induced cytopathic effect after 72 hrs by crystal violet staining-based assay
Outline: (§1)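 HeLa cells grown in MEM-10% FBS, seeded at 2x10^5 cells/mL in MEM-2% FBS and preincubated 24 h at 37°C, 5% CO2. Compound and virus were cross-titrated […] compound in 0.5 log10 steps (7-point curves), with duplicate wells and three replicate tests per virus. After 72 h at 37°C, cells were crystal violet stained and read at 590 nm. EC50 came from a four-parameter fit; if all virus dilutions gave >80% monolayer destruction, the value was […].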

Poliovirus 3 = test: Antiviral activity against Poliovirus Sabin 3 infected in human HeLa cells assessed as reduction in virus-induced cytopathic effect after 72 hrs by crystal violet staining-based assay
Outline: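 HeLa cells grown in MEM-10% FBS, seeded at 2x10^5 cells/mL in MEM-2% FBS and held 24 h at 37°C, 5% CO2. Compound and virus were cross-titrated together on the cells starting at 10 µM compound, in 0.5 log10 steps, duplicate wells, three replicate tests per virus. Incubated 72 h at 37°C, stained with crystal violet, A590 read. EC50 from four-parameter fit.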

Poliovirus 1 = test: Antiviral activity against Poliovirus Sabin 1 infected in human HeLa cells assessed as reduction in virus-induced cytopathic effect after 72 hrs by crystal violet staining-based assay; outline: as §1

| SMILES | EC50 (Poliovirus 2) | EC50 (Poliovirus 3) | EC50 (Poliovirus 1) |
| --- | --- | --- | --- |
| CCOC(=O)c1ccc(OCCC2CCN(c3ccc(C)nn3)CC2)cc1 [PIRODAVIR] | 5 nM | 8 nM | 4.5 nM |
| Cc1ccc(C(=O)CCCCS(=O)(=O)c2ccc(C3=NCCO3)cc2)s1 | > 10000 nM | > 10000 nM | > 10000 nM |
| N#Cc1ccc(NC(=O)c2cc3n(n2)C(C(F)(F)F)CC(c2cccs2)N3)cc1 (stereo unspecified) | 26 nM | 218 nM | 10 nM |
| Cc1ccc(C(=O)CCCCCc2ccc(C3=NCCO3)cc2)s1 | 9270 nM | 9070 nM | > 10000 nM |
| COc1ccc(OCc2ccc(COc3c(Cl)cccc3Cl)cc2)c(Cl)c1 | 16 nM | 20 nM | 17 nM |
| Cc1ccc(C(=O)CCCCOc2ccc(C3=N[C@H](C)CO3)cc2)s1 | 417 nM | 1320 nM | > 100000 nM |
| Cc1ccc(C(=O)CCCC[S+]([O-])c2ccc(C3=NCCO3)cc2)s1 (racemic) | > 10000 nM | > 10000 nM | > 10000 nM |
| Cc1ccc(C(=O)CCCCSc2ccc(C3=N[C@H](C)CO3)cc2)s1 | 302 nM | 530 nM | 169 nM |
| Cc1ccc(C(=O)c2cccc(COc3ccc(C4=NCCO4)cc3)c2)s1 | > 10000 nM | > 10000 nM | > 10000 nM |
| Cc1ccc(C(=O)c2cccc(CSc3ccc(C4=NCCO4)cc3)c2)s1 | > 10000 nM | > 10000 nM | > 10000 nM |
| Cc1ccc(C(=O)CCCC#Cc2ccc(C3=NCCO3)cc2)s1 | 9090 nM | 9160 nM | > 10000 nM |
| C#CC[C@@H](C(=O)N[C@H](/C=C/C(=O)OCC)C[C@@H]1CCNC1=O)n1cccc(NC(=O)c2cc(C)on2)c1=O [IMOCITRELVIR] | 305 nM | 137 nM | 173 nM |

— ChEMBL document CHEMBL4371031, “In Vitro Antiviral Activity of New Oxazoline Derivatives as Potent Poliovirus Inhibitors” (J Med Chem, 2019)
